Data: ChEMBL document CHEMBL4196091 (Eur J Med Chem, 2018)
Activity calls are given as the source filed them. No cut-off for these calls is given here.

What was measured:
[1] = tested on: HT-29; test: Antiproliferative activity against human HT-29 cells after 2 days by MTT assay; assay type: functional, cell-based; conditions: HT-29, 48 h
[2] = tested on: MCF7; test: Antiproliferative activity against human MCF7 cells after 2 days by MTT assay; assay type: functional, cell-based; conditions: MCF7, 48 h
[3] = tested on: A549; test: Antiproliferative activity against human A549 cells after 2 days by MTT assay; assay type: functional, cell-based; conditions: A549, 48 h
[4] = tested on: HEK293; test: Antiproliferative activity against HEK293 cells after 2 days by MTT assay; assay type: ADME, cell-based; conditions: Homo sapiens, HEK293, 48 h
[5] = Selectivity index, ratio of IC50 for HEK293 cells to IC50 for human HT-29 cells; conditions: HEK293 cells versus HT-29 cells
[6] = Selectivity index, ratio of IC50 for HEK293 cells to IC50 for human MCF7 cells; conditions: HEK293 cells versus MCF7 cells
[7] = Selectivity index, ratio of IC50 for HEK293 cells to IC50 for human A549 cells; conditions: HEK293 cells versus A549 cells
[8] = tested on: A549; test: Cell cycle arrest in human A549 cells assessed as accumulation at sub-G0 phase at 50 nM after 24 hrs by propidium iodide staining based flow cytometry (reference value: 2 +/- 1%); assay type: functional
Summary of the method: (§1)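 A549 cells maintained in DMEM (1 g/L glucose, 2 mM glutamine, penicillin/streptomycin/amphotericin B, 10% FBS) and treated for 24 h. Cells were then fixed, RNase-treated and stained with propidium iodide. DNA content was measured by flow cytometry to give cell-cycle phase distribution, including a sub-G1 peak. Data are means (±SD) of two experiments.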

[9] = tested on: A549; test: Cell cycle arrest in human A549 cells assessed as accumulation at G0/G1 phase at 50 nM after 24 hrs by propidium iodide staining based flow cytometry (reference value: 73 +/- 3%); assay type: functional; summary of the method: as §1
[10] = tested on: A549; test: Cell cycle arrest in human A549 cells assessed as accumulation at S phase at 50 nM after 24 hrs by propidium iodide staining based flow cytometry (reference value: 15 +/- 6%); assay type: functional; summary of the method: as §1
[11] = tested on: A549; test: Cell cycle arrest in human A549 cells assessed as accumulation at G2/M phase at 50 nM after 24 hrs by propidium iodide staining based flow cytometry (reference value: 11 +/- 4%); assay type: functional; summary of the method: as §1
[12] = tested on: A549; test: Cell cycle arrest in human A549 cells assessed as accumulation at sub-G0 phase at 15 nM after 24 hrs by propidium iodide staining based flow cytometry (reference value: 2 +/- 1%); assay type: functional; summary of the method: as §1
[13] = tested on: A549; test: Cell cycle arrest in human A549 cells assessed as accumulation at G0/G1 phase at 15 nM after 24 hrs by propidium iodide staining based flow cytometry (reference value: 73 +/- 3%); assay type: functional; summary of the method: as §1
[14] = tested on: A549; test: Cell cycle arrest in human A549 cells assessed as accumulation at S phase at 15 nM after 24 hrs by propidium iodide staining based flow cytometry (reference value: 15 +/- 6%); assay type: functional; summary of the method: as §1
[15] = tested on: A549; test: Cell cycle arrest in human A549 cells assessed as accumulation at G2/M phase at 15 nM after 24 hrs by propidium iodide staining based flow cytometry (reference value: 11 +/- 4%); assay type: functional; summary of the method: as §1
[16] = tested on: A549; test: Cell cycle arrest in human A549 cells assessed as accumulation at G2/M phase at 0.5 times antiproliferative IC50 after 24 hrs by propidium iodide staining based flow cytometry; assay type: functional; summary of the method: as §1
[17] = tested on: HT-29; test: Downregulation of c-Myc gene expression in human HT-29 cells assessed as c-Myc mRNA level at 10 nM after 48 hrs by RT-PCR method (reference value: 100%); assay type: functional
Summary of the method: (§2)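 HT-29 cells were taken at 70–80% confluence and seeded at 1.5 x 10^5 per well. After 24 h they were exposed to compound for 48 h. Total RNA was isolated and TaqMan RT-qPCR run for VEGF-A, c-MYC and hTERT, normalized to β-actin. Expression is given as percent of DMSO control, with at least three measurements and one-sample t-tests.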

[18] = tested on: HT-29; test: Downregulation of hTERT gene expression in human HT-29 cells assessed as hTERT mRNA level at 10 nM after 48 hrs by RT-PCR method (reference value: 100%); assay type: functional; summary of the method: as §2
[19] = tested on: HT-29; test: Downregulation of VEGF gene expression in human HT-29 cells assessed as VEGF mRNA level at 10 nM after 48 hrs by RT-PCR method (reference value: 100%); assay type: functional; summary of the method: as §2
[20] = tested on: HT-29; test: Inhibition of VEGF protein secretion in human HT-29 cells assessed as VEGF protein level at 10 nM after 48 hrs by ELISA (reference value: 100%); assay type: functional; set-up: scale not given: the % may be the effect or the level left
[21] = tested on: A549; test: Cell cycle arrest in human A549 cells assessed as accumulation at sub-G0 phase at 20 nM after 24 hrs by propidium iodide staining based flow cytometry (reference value: 2 +/- 1%); assay type: functional; summary of the method: as §1
[22] = tested on: A549; test: Cell cycle arrest in human A549 cells assessed as accumulation at G0/G1 phase at 20 nM after 24 hrs by propidium iodide staining based flow cytometry (reference value: 73 +/- 3%); assay type: functional; summary of the method: as §1
[23] = tested on: A549; test: Cell cycle arrest in human A549 cells assessed as accumulation at S phase at 20 nM after 24 hrs by propidium iodide staining based flow cytometry (reference value: 15 +/- 6%); assay type: functional; summary of the method: as §1
[24] = tested on: A549; test: Cell cycle arrest in human A549 cells assessed as accumulation at G2/M phase at 20 nM after 24 hrs by propidium iodide staining based flow cytometry (reference value: 11 +/- 4%); assay type: functional; summary of the method: as §1
[25] = tested on: A549; test: Cell cycle arrest in human A549 cells assessed as accumulation at sub-G0 phase at 7.5 nM after 24 hrs by propidium iodide staining based flow cytometry (reference value: 2 +/- 1%); assay type: functional
Summary of the method: (§3)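 A549 cells kept in DMEM (1 g/L glucose, 2 mM glutamine, antibiotics, amphotericin B, 10% FBS), treated 24 h with compound from 10 mM DMSO stock; fixed, RNase-treated, stained with propidium iodide, DNA content read by flow cytometry for phase distribution. Average (±SD) of two experiments.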

[26] = tested on: A549; test: Cell cycle arrest in human A549 cells assessed as accumulation at G0/G1 phase at 7.5 nM after 24 hrs by propidium iodide staining based flow cytometry (reference value: 73 +/- 3%); assay type: functional; summary of the method: as §3
[27] = tested on: A549; test: Cell cycle arrest in human A549 cells assessed as accumulation at S phase at 7.5 nM after 24 hrs by propidium iodide staining based flow cytometry (reference value: 15 +/- 6%); assay type: functional; summary of the method: as §3
[28] = tested on: A549; test: Cell cycle arrest in human A549 cells assessed as accumulation at G2/M phase at 7.5 nM after 24 hrs by propidium iodide staining based flow cytometry (reference value: 11 +/- 4%); assay type: functional; summary of the method: as §3
[29] = tested on: A549; test: Cell cycle arrest in human A549 cells assessed as accumulation at G2/M phase at antiproliferative IC50 after 24 hrs by propidium iodide staining based flow cytometry; assay type: functional; summary of the method: as §3
[30] = tested on: HT-29; test: Downregulation of c-Myc gene expression in human HT-29 cells assessed as c-Myc mRNA level at 3 nM after 48 hrs by RT-PCR method (reference value: 100%); assay type: functional
Summary of the method: (§4)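 HT-29 cells (1.5 x 10^5 per well, six-well plate) seeded 24 h, then exposed 48 h with DMSO control; total RNA extracted, target mRNA quantified by TaqMan RT-qPCR, normalized to β-actin, expressed as percentage of control. At least three measurements; one-sample t-tests.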

[31] = tested on: HT-29; test: Downregulation of hTERT gene expression in human HT-29 cells assessed as hTERT mRNA level at 3 nM after 48 hrs by RT-PCR method (reference value: 100%); assay type: functional; summary of the method: as §4
[32] = tested on: HT-29; test: Downregulation of VEGF gene expression in human HT-29 cells assessed as VEGF mRNA level at 3 nM after 48 hrs by RT-PCR method (reference value: 100%); assay type: functional; summary of the method: as §4
[33] = tested on: HT-29; test: Inhibition of VEGF protein secretion in human HT-29 cells assessed as VEGF protein level at 3 nM after 48 hrs by ELISA (reference value: 100%); assay type: functional; set-up: scale not given: the % may be the effect or the level left
Summary of the method: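 HT-29 cells (1.5 x 10^5 per well, six-well plate) seeded 24 h, then treated 48 h with DMSO control; secreted VEGF in culture supernatant measured by human VEGF ELISA kit, expressed as percentage of control. At least three measurements.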

| Compound | IC50 [1] | IC50 [2] | IC50 [3] | IC50 [4] | Activity [8] | Activity [9] | Activity [10] | Activity [11] | further results |
| --- | --- | --- | --- | --- | --- | --- | --- | --- | --- |
| COc1cc2c(c(OC)c1OC)-c1ccc(OC)c(=O)cc1[C@@H](NC(=O)c1ccc(C)cc1)CC2 | 9 nM | 31 nM | 8.8 nM | 16.1 nM | 13% | 44% | 26% | 16% |  |
| COc1cc2c(c(OC)c1OC)-c1ccc(OC)c(=O)cc1[C@@H](NC(=O)Cc1ccccc1)CC2 | 2.84 nM | 2.6 nM | 2.8 nM | 3.9 nM |  |  |  |  | Activity [21]: 5%; Activity [22]: 19%; Activity [23]: 16%; Activity [24]: 60% |
| COc1cc2c(c(OC)c1OC)-c1ccc(OC)c(=O)cc1[C@@H](NC(=O)CF)CC2 | 4.7 nM | 7.3 nM | 7.83 nM | 7.1 nM |  |  |  |  | Activity [25]: 2%; Activity [26]: 25%; Activity [27]: 15%; Activity [28]: 60%; Activity [29]: Active; Activity [30]: >100%; Activity [31]: >100%; Activity [32]: >100%; Activity [33]: 88% |

More lines, main results first:

| IC50 [1] | IC50 [2] | IC50 [3] | Compound | IC50 [4] | Activity [8] | Activity [9] | Activity [10] | Activity [11] | further results |
| --- | --- | --- | --- | --- | --- | --- | --- | --- | --- |
| 4.2 nM | 5.8 nM | 1.27 nM | CCCCCc1ccc(C(=O)N[C@H]2CCc3cc(OC)c(OC)c(OC)c3-c3ccc(OC)c(=O)cc32)cc1 | 1.6 nM |  |  |  |  | selectivity ratio [5]: 0.4; selectivity ratio [6]: 0.3; selectivity ratio [7]: 1.3 |
| 5.7 nM | 2.02 nM | 2 nM | COc1cc2c(c(OC)c1OC)-c1ccc(OC)c(=O)cc1[C@@H](NC(=O)c1ccccc1C)CC2 | 9 nM | 8% | 24% | 14% | 47% |  |
| 13.7 nM | 16.4 nM | 26 nM | COc1cc2c(c(OC)c1OC)-c1ccc(OC)c(=O)cc1[C@@H](NC(=O)CBr)CC2 | 14.4 nM |  |  |  |  | Activity [12]: 3%; Activity [13]: 25%; Activity [14]: 19%; Activity [15]: 53%; Activity [16]: Active; Activity [17]: 35%; Activity [18]: 79%; Activity [19]: 44%; Activity [20]: 100% |
